CHO parental Ca – ATP-evoked calcium signal inhibitors, parental CHO, primary screen, counter-screen for OX1R antagonist project, cell-based, fluorescence, Fluo-8 calcium dye; parental CHO-K1, ATP-induced calcium, Fluo-8 fluorescence; inhibition, % at 5.6 µM; 330,000 tested, 0.63% active; AID 463079, 2010;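 active = inhibition above that plate's mean sample inhibition plus 3 SD, cut at about 26% in these data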;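 also: 0% = ATP-challenged DMSO wells and 100% = DMSO wells without ATP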
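Material: parental CHO cells / Compound: single nominal dose of 5.6 µM per compound / Signal: Fluo-8 fluorescence / Replicates: singlicate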
OX1R antag-1 – antagonists of human orexin 1 receptor (OX1R) | 330,000 tested, 1.8% active | Orexin/Hypocretin receptor type 1 (Homo sapiens), O43613 | inhibition, % at 6.6 µM | AID 485270, 2010 | OX1R-expressing cells, FRET antagonist read-out; in the data active = inhibition mostly above about 38%, no sharp cut-off; inactive = mostly below about 40%;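 also: 0% = agonist challenge alone and 100% = reference antagonist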
TAAR1 antag – human TAAR1 antagonists, primary screen, Fluo-8 calcium fluorescence, CHO RD-HGA16 cells | Trace amine-associated receptor 1 (Homo sapiens), Q96RJ0 | antagonist | inhibition, % at 3 µM | 360,000 tested, 1.5% active;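 active = inhibition above a per-plate cutoff, the mean inhibition of test compounds on that plate plus 3 SD, cut at about 49% in these data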;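 also: 0% = DMSO plus EC80 beta-PEA response and 100% = DMSO alone without agonist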
Target sequence (Q96RJ0 whole entry, looked up): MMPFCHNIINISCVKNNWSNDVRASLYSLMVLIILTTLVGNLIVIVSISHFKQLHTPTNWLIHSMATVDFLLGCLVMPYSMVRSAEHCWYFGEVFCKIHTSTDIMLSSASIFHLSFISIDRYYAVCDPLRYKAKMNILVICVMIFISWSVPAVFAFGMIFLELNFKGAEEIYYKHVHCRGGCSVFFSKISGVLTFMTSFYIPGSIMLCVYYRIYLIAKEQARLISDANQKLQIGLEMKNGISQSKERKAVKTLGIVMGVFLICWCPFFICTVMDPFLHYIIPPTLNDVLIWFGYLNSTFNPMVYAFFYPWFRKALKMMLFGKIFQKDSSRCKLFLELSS
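Test system: RD-HGA16 CHO cells with stable hTAAR1 and Gα16 / Probe or stimulus: EC80 β-phenethylamine stimulus / Times: seeding 17-24 h prior, 75-min 37 °C, 30-min RT dye loading / Detection: Fluo-8 calcium-sensitive fluorescence / Read-out basis: % inhibition scaled between DMSO and EC80 PEA controls / Repeats: singlicate, one well per test compound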
OX1R antag-2 – OX1R (HCRTR1) antagonists, primary screen, fluorescence, CHO/OX1R cells, Fluo-8 calcium, orexin A. Orexin/Hypocretin receptor type 1 (Homo sapiens), O43613. Fluo-8 calcium fluorescence. inhibition, % at 5 µM. 330,000 tested, 0.43% active. AID 434989, 2010;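 active = inhibition above its plate's threshold, mean inhibition of all tested compounds on the plate plus 3 SD, cut at about 37% in these data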;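 also: 0% = orexin A challenge wells and 100% = SB-334867-A antagonist wells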
TAAR1 ag – human TAAR1 agonists, primary screen, Fluo-8 calcium fluorescence, CHO RD-HGA16 cells | 360,000 tested, 0.99% active | activation, % at 3 µM | vehicle wells 0%, saturating PEA agonist 100%;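 active = activation above the mean activation of all test compounds in the run plus 3 SD, cut at about 38% in these data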
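Assay system – CHO-derived RD-HGA16 cells with stable Gα16 and human TAAR1 · Compound dosing – one-point dosing at 3 µM (nominal) · Incubation – 17-24 h seeding, 75 min 37 °C dye, 30 min RT · Measured by – kinetic Fluo-8 calcium fluorescence · Control set – DMSO vehicle as 0%, PEA at EC100 as 100% · Repeats – single well for each compound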
GPR7 antag – GPR7 receptor antagonists, primary screen, cell-based, fluorescence, single concentration. Neuropeptides B/W receptor type 1 (Homo sapiens), P48145. GPR7-expressing cells, fluorescence antagonist assay. inhibition, % at 4.4 µM. 290,000 tested, 1.1% active. AID 1861, 2009; in the data active = inhibition above about 16%, passing the limit was not always enough;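 also: cells stimulated with the agonist NPW; 0% = agonist with vehicle and 100% = vehicle without agonist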
Target sequence (P48145 whole entry, looked up): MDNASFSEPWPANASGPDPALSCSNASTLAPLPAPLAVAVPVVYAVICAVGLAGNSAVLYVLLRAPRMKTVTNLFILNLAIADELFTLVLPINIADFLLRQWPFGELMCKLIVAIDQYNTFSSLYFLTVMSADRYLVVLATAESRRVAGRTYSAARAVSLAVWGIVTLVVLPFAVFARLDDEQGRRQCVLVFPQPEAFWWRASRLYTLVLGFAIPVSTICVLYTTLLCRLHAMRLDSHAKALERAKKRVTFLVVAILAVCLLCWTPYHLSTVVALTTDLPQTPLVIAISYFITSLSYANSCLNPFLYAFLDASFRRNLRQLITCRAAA
* = called active by the depositor; . = no result given. Hits are enriched below; roughly 4.6% of the tested compounds scored in any of these assays.

SMILES	CHO parental Ca	OX1R antag-1	TAAR1 antag	OX1R antag-2	TAAR1 ag	GPR7 antag
O=C(N/N=C/c1c[nH]c2ccc(Br)cc12)c1ccc2c(c1)OCO2	-9.2	68.6*	6.1	0.1	2.0	14.8
O=C(COc1ccc([N+](=O)[O-])cc1)N(Cc1ccccc1)Cc1ccccc1	-8.3	34.5	13.9	-14.3	-0.1	31.1*
C/C(=N\NC(=O)c1cc(Br)ccc1O)c1cccc(NC(=O)c2ccccc2F)c1	-7.7	59.2*	-19.3	-14.6	4.4	-19.3
COC(=O)c1ccc(N2CCN(S(=O)(=O)c3ccc4ccccc4c3)CC2)c([N+](=O)[O-])c1	37.6*	46.4	10.2	23.3	9.6	7.5
Cc1ccc(C(=O)Nc2ccc(Cc3ccncc3)cc2)cc1[N+](=O)[O-]	19.1	29.4	60.5*	3.6	15.2	-3.7
CN(C)c1ccc(NC(=O)c2sc(SCC(=O)Nc3nccs3)nc2N)cc1	0.4	14.9	66.7*	22.1	19.5	-6.2
COc1ccc(N(CC(=O)NCc2ccccc2)S(=O)(=O)c2c(C)noc2C)cc1	-12.4	12.5	2.3	-4.8	1.2	3.7
c1ccc2c(-c3cn4ccccc4n3)c[nH]c2c1	-17.1	25.8	.	-10.8	.	-3.2
CCC(=O)N1CC2(CC(c3cccc([N+](=O)[O-])c3)=NO2)C[C@H]1C(=O)NCC(N)=O (some centres undefined)	-4.7	66.0*	-5.1	-0.3	10.3	0.8
COc1ccc(NC(=O)Cn2c3ccccc3c3nc4n(c(=O)c32)CCS4)cc1OC	-13.9	25.2	-11.6	16.6	0.1	-5.3
CCOC(=O)c1ccc(N2CCN(c3ccccc3F)CC2)c(NC(=O)Nc2ccccc2)c1	39.2*	9.4	48.4	17.9	8.1	18.6
CCCOc1cccc(-c2cc(C(=O)N/N=C/c3cccnc3)c3ccccc3n2)c1	.	.	53.6*	.	3.5	-17.3
O=C1N=C(O)CN1/N=C/c1ccc(-c2ccc([N+](=O)[O-])cc2)o1	-19.5	59.2*	-14.3	-12.5	-2.1	.
Brc1ccc(CN2CCN(Cc3c[nH]c4ccccc34)CC2)cc1	-5.5	-6.8	10.2	4.8	37.8*	20.9
O=C(CCS(=O)(=O)Cc1ccccc1F)NCc1ccccc1Cl	2.3	7.6	-2.7	-18.4	0.2	-3.6
O=C(CN1CCCCC1)Nc1nc(-c2ccc(F)c(F)c2)cs1	0.7	13.5	49.2*	-17.3	12.8	-5.7
Cn1c(SCC(=O)NCc2cccs2)nnc1-c1ccc(O)cc1	-5.0	15.6	-10.6	-12.6	1.8	0.3
COC(=O)c1cc(NC(=O)CN(c2ccccc2OC)S(=O)(=O)c2ccccc2)ccc1Cl	-10.4	17.1	51.2*	-0.2	7.2	12.7
O=C(c1ccc(=O)[nH]n1)N1CCN(S(=O)(=O)c2cccc(F)c2)CC1	.	.	-44.9	.	2.2	.
Cc1ccc(-c2nc3cccnc3o2)cc1NC(=O)COc1ccc(Cl)cc1C	-20.1	12.9	-0.6	-20.1	7.8	-10.7
O=S(=O)(c1cccs1)N1CCN(c2ccnc3cc(Cl)ccc23)CC1	-14.5	8.1	34.9	-38.7	0.3	4.7
COc1ccc(N=C2SC(CC(=O)Nc3ccccc3)C(=O)N2CCc2ccccn2)cc1 (centres undefined)	-5.4	69.2*	2.8	16.5	3.3	1.6
CC(Nc1nc(-c2cccnc2)nc2ccccc12)c1ccc(F)cc1 (centres undefined)	-10.2	22.4	4.9	-12.7	5.7	-8.3
Cc1ccc(-c2csc(NC(=O)Cn3cnc4c3c(=O)n(C)c(=O)n4C)n2)cc1C	-14.2	26.4	6.3	-19.0	7.5	-4.5
CC1CCN(CCC(=O)N/N=C/c2ccc([N+](=O)[O-])cc2)CC1	-7.3	44.6*	12.8	-25.5	0.4	-8.2
SMILES	CHO parental Ca	OX1R antag-1	TAAR1 antag	OX1R antag-2	TAAR1 ag	GPR7 antag
COc1ccccc1CNC(=O)CN(c1ccc(C)cc1)S(=O)(=O)c1c(C)noc1C	-27.4	71.0*	30.9	4.8	3.3	-11.9
COc1ccccc1NC(=O)Nc1nc(CC(=O)NCc2ccccn2)cs1	-24.3	5.3	45.2	-27.5	10.3	.
COc1ccc(N2CCN(S(=O)(=O)c3ccc4c(c3)CCCC4)CC2)c([N+](=O)[O-])c1	6.1	36.9*	18.0	36.2	-0.5	7.7
CCOC(=O)c1c(C)[nH]c(C(=O)OC(C)C(=O)Nc2ccccc2OC)c1C (centres undefined)	-18.9	37.4	19.0	-16.2	1.5	-11.1
Cc1cc(C(=O)COc2ccccc2C(N)=O)c(C)n1CC1CCCO1 (centres undefined)	33.9*	44.7	19.4	33.6	10.4	5.8
CC(C)Oc1cccc(-c2cc(C(=O)N3CCN(c4ncccn4)CC3)c3ccccc3n2)c1	-3.3	14.9	51.5*	-17.0	33.0	1.3
CCN(CC)c1cc(NCCO)c([N+](=O)[O-])c2nonc12	-13.3	53.2*	-20.9	-24.6	3.4	3.8
O=S(=O)(c1cccc2cccnc12)n1cnc2ccccc21	-11.8	21.5	-3.6	-17.2	2.7	12.4*
O=C1NC[C@@H](c2ccccc2)OC(=O)[C@@H](Cc2ccc(F)cc2)C/C=C\C[C@@H]1CC(=O)N(CCO)Cc1ccccc1	-18.8	12.3	69.2*	-10.9	38.0*	.
CCCCC[C@H](O)/C=C/[C@H]1CCC(=O)[C@@H]1CCCCCCC(=O)N1CCCCC1CO (some centres undefined)	-1.1	-9.6	71.3*	-2.0	22.9	24.7
COc1ccc(C(=O)N/C(=C\c2cn(C)c3ccccc23)C(=O)NCCN2CCOCC2)cc1OC	-14.6	7.2	-22.9	0.1	0.7	-10.9
Cc1cccc(NC(=O)CCS(=O)(=O)c2cccc3nsnc23)c1C	-23.9	63.3*	-4.3	-27.2	5.1	-0.6
O=C(CCc1nnc(CCc2ccccc2)o1)N1CCCC1c1nccs1 (centres undefined)	-7.3	16.9	-24.1	-31.9	1.6	-14.6
O=C1CC(N2CCN(c3nc4ccccc4s3)CC2)C(=O)N1Cc1cccs1 (centres undefined)	-21.2	17.8	22.4	-25.9	19.8	20.0*
Cc1cc2cc3c(cc2nc1SCc1ccccn1)OCCO3	-12.0	24.8	-23.1	-8.6	4.6	6.6
COc1ccc(NC(=O)c2cc(Br)ccc2Cl)c([N+](=O)[O-])c1	31.5*	34.8	9.7	14.4	0.5	-7.0
CCOc1ccc(-c2nc(CSCC(=O)NCC3CCCO3)c(C)o2)cc1 (centres undefined)	-23.7	12.1	-35.6	-27.3	-1.7	-10.9
COC(=O)c1ccc(NC(=O)CSc2ccccc2)cc1	53.7*	9.4	-14.2	54.2*	1.9	-2.5
